“And” between values parts separate entries of the source, which are not always exact repeats. Equal values may be shown once. Read-outs that look alike come from different tables or passages of the source.
Experiments:
[1] = ref Bodick et al., 1997; Shekhar et al., 2001, 2008; cited from earlier work
[2] = system: amphetamine-induced hyperlocomotion in rats; conditions: ref Stanhope et al., 2001; cited from earlier work
[3] = system: other mAChR subtypes; conditions: ref Shirey et al., 2008; cited from earlier work
[4] = biological target: T1, rM4 receptor (Rattus norvegicus, UniProt P08485); conditions: ref Shirey et al., 2008; cited from earlier work
T1 sequence (P08485 1-478): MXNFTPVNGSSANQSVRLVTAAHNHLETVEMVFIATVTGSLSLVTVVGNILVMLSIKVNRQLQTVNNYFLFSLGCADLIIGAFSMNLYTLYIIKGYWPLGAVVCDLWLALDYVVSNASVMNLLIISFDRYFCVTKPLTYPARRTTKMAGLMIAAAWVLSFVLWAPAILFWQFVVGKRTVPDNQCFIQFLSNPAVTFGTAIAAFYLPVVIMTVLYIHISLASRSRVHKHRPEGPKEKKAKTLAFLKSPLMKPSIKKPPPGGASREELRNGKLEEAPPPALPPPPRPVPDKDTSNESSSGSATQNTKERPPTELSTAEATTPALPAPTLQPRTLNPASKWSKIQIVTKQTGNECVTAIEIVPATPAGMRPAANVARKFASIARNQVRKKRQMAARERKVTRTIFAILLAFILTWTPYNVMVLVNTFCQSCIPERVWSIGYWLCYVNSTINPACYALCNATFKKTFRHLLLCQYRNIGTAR

[5] = Formulation into homogeneous dosing solution; format: physicochemical; conditions: vehicles acceptable for in vivo studies
In short: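 Test compound was jet-milled to uniform nanoparticles before vehicle formulation. It was then dissolved at 56.6 mg/ml in 10% Tween 80 in double-deionized water, with pH adjusted to about 7.0 using 1 N NaOH. The mixture was sonicated until a uniform homogeneous solution formed, for intraperitoneal dosing.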

[6] = biological target: T2, rat M4 mAChR (Rattus norvegicus, UniProt P08485); conditions: ref Shirey et al., 2008, cited from earlier work
T2 sequence (P08485 1-478): T1 sequence (P08485 1-478)

[7] = ref Shirey et al., 2008; cited from earlier work
[8] = system: motor performance in rats; test: Rotorod test; format: in vivo, rat; conditions: 30, 56.6, or 100 mg/kg i.p., 30-min pretreatment
In short: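 Rats got one 120-s training trial, then two 85-s trials about 10 min apart, on a 7.5-cm rod turning at a constant 20 rpm. They were pretreated i.p. for 30 min with vehicle or test compound (30, 56.6 or 100 mg/kg, salt form, 1.0 ml/kg in 10% Tween 80/water, pH ~7.0). Time on the rod was recorded, capped at 85 s. Analysis was one-way ANOVA with Dunnett's test versus vehicle.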

[9] = system: amphetamine-induced hyperlocomotion in rats; test: Amphetamine-induced hyperlocomotion; format: in vivo, rat; conditions: 56.6 mg/kg i.p., 30-min pretreatment; 1 mg/kg s.c. amphetamine; 60 min
[10] = biological target: T1, rM4 receptor; test: [3H]NMS equilibrium radioligand binding, membranes from rM4-expressing CHO cells; conditions: 0.1 nM [3H]NMS; concentrations up to 30 µM
[11] = Brain and plasma exposure pharmacokinetic profiling; format: in vivo, rat; conditions: male rats, 56.6 mg/kg i.p.; mean ± S.E.M., n = 3
In short: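 Male Sprague-Dawley rats (225–250 g), fasted overnight. Test compound dissolved at 56.6 mg/ml in 10% Tween 80/water, pH ~7.0 (1 N NaOH), sonicated, and given at 56.6 mg/kg i.p. Brain and trunk plasma taken at 0.5, 1, 2 and 4 h, three rats per time point. Brain homogenized in acetonitrile/methanol and plasma precipitated with acidified acetonitrile, both with internal standard. Analyzed by positive-ESI LC-MS-MS, linear 50 ng/ml–100 µg/ml. AUC0-∞ by trapezoidal method.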

[12] = biological target: T2, rat M4 mAChR; format: cell-based; conditions: compound alone
[13] = system: panel of 68 discrete GPCRs, ion channels, transporters, and enzymes; test: MDS Pharma LeadProfiling Screen radioligand binding panel; conditions: 10 µM; for VU0152099 with the single exception of GABAA receptors
[14] = biological target: T3, human M4 muscarinic receptor (Homo sapiens, UniProt P08173); conditions: in presence of compound
T3 sequence (P08173 1-479): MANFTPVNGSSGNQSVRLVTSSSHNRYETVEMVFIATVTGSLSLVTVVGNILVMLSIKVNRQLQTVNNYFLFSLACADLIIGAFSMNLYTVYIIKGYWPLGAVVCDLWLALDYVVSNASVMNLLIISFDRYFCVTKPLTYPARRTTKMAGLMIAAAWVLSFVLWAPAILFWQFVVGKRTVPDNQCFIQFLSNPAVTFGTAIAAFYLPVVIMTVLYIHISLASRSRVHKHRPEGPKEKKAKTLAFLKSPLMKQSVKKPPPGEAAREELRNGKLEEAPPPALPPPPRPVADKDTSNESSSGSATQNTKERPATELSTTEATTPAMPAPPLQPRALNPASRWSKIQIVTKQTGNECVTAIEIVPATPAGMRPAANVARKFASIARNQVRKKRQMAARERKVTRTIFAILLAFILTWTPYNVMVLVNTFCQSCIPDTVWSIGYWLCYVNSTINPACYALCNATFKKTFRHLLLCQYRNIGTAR

Structure (SMILES) | clinical efficacy [1] | effect on amphetamine-induced hyperlocomotion [2] | activation of the other mAChR subtypes [3] | decrease in the ACh Ki [4] | formulation into homogeneous dosing solution [5] | EC50 ([6]; read-out: M4 EC50) | potentiation (-fold shift) of the M4 ACh CRC [6] | log P [7] | effect on performance in the rotorod test [8] | effect on amphetamine-induced hyperlocomotion [9] | displacement of [3H]NMS [10] | Mean AUC (0-∞) brain [11] | Mean AUC(0-∞) plasma [11] | t1/2 brain [11] | t1/2 plasma [11] | response in the absence of an ACh EC20 (agonist activity) [12] | displacement of binding, all targets tested [13] | maximal response to ACh [14]
CCCCCCOc1nsnc1C1=CCCN(C)C1 [xanomeline, 3-[3-hexyloxy-1,2,5-thiadiazo-4-yl]-1,2,5,6-tetrahydro-1-methylpyridine] | demonstrated efficacy as both a cognition-enhancing agent and an antipsychotic agent | reversal of amphetamine-induced hyperlocomotion in rats | – | – | – | – | – | – | – | – | – | – | – | – | – | – | – | –
Cc1cc(C)c2c(N)c(C(=O)NCc3ccc(Cl)cc3)sc2n1 [VU10010, 3-amino-N-(4-chlorobenzyl)-4,6-dimethylthieno[2,3-b]pyridine-2-carboxamide] | – | – | causes no activation of the other mAChR subtypes | 14 fold | unable to formulate VU10010 into a homogeneous solution in any acceptable vehicle | ~400 nM | 47 fold | ~ 4.5 and 4.5 | – | – | – | – | – | – | – | – | – | –
COc1ccc(CNC(=O)c2sc3nc(C)cc(C)c3c2N)cc1 [VU0152100, 3-amino-N-(4-methoxybenzyl)-4,6-dimethylthieno[2,3-b]pyridine carboxamide] | – | – | – | – | afforded homogeneous dosing solutions in multiple vehicles acceptable for in vivo studies | – | – | – | had no effect on performance in the rotorod test | produced robust decreases in amphetamine-induced hyperlocomotion | neither M4 PAM displaced | 5726.35 ± 694.68 ng·h/g | 6570.35 ± 235.87 ng·h/mL | 1.12 ± 0.01 h | 1.62 ± 0.69 h | neither VU0152099 nor VU0152100 elicited a response | less than 50% | approximately 130%

— PMC2745822 (The Journal of pharmacology and experimental therapeutics, 2008)
